In the library only some 2.3% were active in any assay of this set; here they are far more common.
TRPC6 inhibitor: blocks the mouse TRPC6 cation channel; 310,000 tested, 1.1% active; HEK293-TRPC6, membrane potential dye, ACh-evoked depolarization; active compounds read low; B-score at 10 µM; AID 2553;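 active means B-score under library mean minus 3 SD, initial fluorescence not abnormally high, positive integrated signal ratio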;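 further: B-score derived from integrated fluorescence ratio over the kinetic read; more negative B-score means stronger inhibition of depolarization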
TRPC4 block: blocks the mouse TRPC4 cation channel | HEK293 TRPC4beta/mu-opioid, DAMGO-evoked Fluo4 calcium flux; active compounds read low | B-score at 10 µM | 300,000 tested, 0.39% active | AID 2247;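 active means B-score over 3 SD under the library average, no early fluorescence shift, positive overall ratio signal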
Target sequence (Q9QUQ5 whole entry, looked up): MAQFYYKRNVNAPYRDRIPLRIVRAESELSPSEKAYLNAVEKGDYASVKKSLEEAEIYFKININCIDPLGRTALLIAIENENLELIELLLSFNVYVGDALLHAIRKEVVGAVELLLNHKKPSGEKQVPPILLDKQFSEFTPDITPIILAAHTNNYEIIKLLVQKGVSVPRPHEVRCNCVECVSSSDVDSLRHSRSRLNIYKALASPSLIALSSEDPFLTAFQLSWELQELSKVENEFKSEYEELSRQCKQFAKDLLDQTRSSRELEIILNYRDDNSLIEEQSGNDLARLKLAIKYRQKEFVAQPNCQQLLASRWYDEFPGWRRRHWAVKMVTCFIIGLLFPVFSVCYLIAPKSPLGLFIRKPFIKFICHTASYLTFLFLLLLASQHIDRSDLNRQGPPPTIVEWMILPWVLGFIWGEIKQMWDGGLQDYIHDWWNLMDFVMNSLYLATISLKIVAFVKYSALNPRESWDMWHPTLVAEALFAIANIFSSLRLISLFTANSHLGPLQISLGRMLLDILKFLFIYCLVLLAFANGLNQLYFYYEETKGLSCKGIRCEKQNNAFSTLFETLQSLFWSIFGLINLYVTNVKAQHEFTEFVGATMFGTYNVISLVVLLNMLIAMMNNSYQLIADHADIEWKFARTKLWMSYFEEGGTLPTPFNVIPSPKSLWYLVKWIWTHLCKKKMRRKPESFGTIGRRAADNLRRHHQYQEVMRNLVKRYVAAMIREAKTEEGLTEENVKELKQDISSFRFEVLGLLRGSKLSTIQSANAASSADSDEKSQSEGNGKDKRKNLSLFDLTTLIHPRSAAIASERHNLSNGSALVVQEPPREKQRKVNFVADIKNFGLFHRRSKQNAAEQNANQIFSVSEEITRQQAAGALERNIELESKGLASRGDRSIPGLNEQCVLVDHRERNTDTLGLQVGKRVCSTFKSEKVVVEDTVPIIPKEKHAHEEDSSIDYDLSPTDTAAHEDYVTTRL
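Assay system: HEK293 cells with stable TRPC4beta plus mu-opioid receptor expression. Dosing: single dose. Measured by: Fluo4 Ca2+ flux fluorescence. Also added: DAMGO in two steps, submaximal then maximal. Read-out: B score from integrated Fluo4 fluorescence ratio.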
TRPC6 activator: activators of mouse TRPC6 channel; HEK293-TRPC6 membrane potential dye fluorescence; active compounds read high; B-score at 10 µM; 310,000 tested, 0.13% active;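 active means B-score of the integrated fluorescence ratio above library mean plus 3 SD, and starting fluorescence ratio within library mean plus 5 SD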;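 further: higher score means more depolarization so channel activation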
TRPC4 potent: allosterically enhances the mouse TRPC4 cation channel. Q9QUQ5. HEK293 TRPC4beta/mu-opioid, DAMGO EC20, Fluo-4 Ca2+ flux; active compounds read high. B-score at 10 µM. 310,000 tested, 0.42% active;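 active means B-score of calcium response area above 5 SD of library B-scores, with initial fluorescence ratio within 5 SD of library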;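 further: B-score of integrated fluorescence ratio over time as area under calcium response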
TRPC4 agonist: opens the mouse TRPC4 cation channel | 310,000 tested, 0.49% active | B-score at 10 µM | HEK293 TRPC4beta/mu-opioid, Fluo4 calcium fluorescence; active compounds read high | Q9QUQ5 | AID 2237;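 active means B-score above 5 SD of library B-scores, and initial fluorescence ratio not above library mean plus 5 SD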;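 further: positive B-score marks a calcium rise read as TRPC4 activation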
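System – HEK293 cells stably co-expressing mouse TRPC4beta and mu-opioid receptor · Signal – Fluo4 calcium-sensitive dye fluorescence, kinetic, 1 Hz baseline · Benchmarks – buffer (low) and maximal DAMGO (high) · Read-out – B score of integrated fluorescence ratio per well · Incubation – dye loading 45 min room temperature, 110 s kinetic read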
TRPC4 spec 2: mouse TRPC4 off-target activity of TRPC6 inhibitors, second screen; shares compounds with TRPC6 inhibitor; HEK293 TRPC4/MOR, membrane potential dye fluorescence; channel activated by saturating DAMGO dose; inhibition, % at 10 µM; 920 tested, 42% active;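 active means compounds whose fluorescence signal differed from control wells by over 3 SD, either direction, in both duplicate plates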
TRPC4 spec: mouse TRPC4 off-target activity of TRPC6 inhibitors; shares compounds with TRPC6 inhibitor; HEK293 TRPC4/mu-opioid, membrane potential fluorescence; 920 tested, 61% active; activity change, negative = inhibition, % at 10 µM;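 active means rise or fall in signal beyond 3 SD of buffer-only wells in both replicate plates, either sign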;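 further: integrated kinetic ratio of fluorescence range over baseline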
HEK293 MPD ctr 2-1: second check of TRPC6 inhibitor effects in parental HEK293 cells | parental HEK293 membrane potential dye fluorescence; maximal acetylcholine challenge after compound addition | signal change vs control, % at 10 µM | shares compounds with TRPC6 inhibitor | 920 tested, 31% active;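 active means membrane potential signal moving either way by over 3 SD of the maximum-effect control, in both duplicate plates, meaning non-specific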
HEK293 MPD ctr-1: parental HEK293 nonspecific activity of TRPC6 inhibitors; 920 tested, 60% active; shares compounds with TRPC6 inhibitor; membrane potential signal change, % at 10 µM; parental HEK293 membrane potential dye fluorescence;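 active means membrane potential signal shifting up or down by more than 3 SD of buffer-only wells, on both duplicate plates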
HEK293 MPD ctr-2: counter-screen for TRPC6 modulators: effect in parental HEK293 cells; shares compounds with TRPC6 inhibitor; membrane potential dye fluorescence; membrane potential signal change, % at 10 µM; 2,400 tested, 51% active;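 active means membrane potential signal moves up or down beyond 5 SD from buffer-only wells, on both duplicate plates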
HEK293 MPD ctr 2-2: second check of TRPC6 modulator effects in parental HEK293 cells; shares compounds with TRPC6 inhibitor; membrane potential dye fluorescence; after compound, maximal acetylcholine stimulation; inhibition, % at 10 µM; 2,400 tested, 14% active;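 active means membrane potential signal drops by more than 5 SD from the mean control signal, in both duplicate plates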;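 further: plate controls were acetylcholine ECmax control wells for no effect and buffer only wells for full effect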
TRPC4/MOR mod: tests whether TRPC6 modulators also affect mouse TRPC4. HEK293 TRPC4/mu-opioid, membrane potential fluorescence. percent change from control (negative = decrease, positive = increase), % at 10 µM. shares compounds with TRPC6 inhibitor. 2,400 tested, 69% active;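 active means membrane potential signal moved up or down beyond 5 SD of buffer control wells, in both duplicate plates, actives on both sides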;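 further: plate controls were assay buffer wells for no effect and DAMGO maximal-effect wells for full effect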
TRPC4 ctr inh 2: second selectivity test of TRPC6 modulators against mouse TRPC4; 2,400 tested, 55% active; shares compounds with TRPC6 inhibitor; AID 488928; inhibition, % at 10 µM; HEK293 TRPC4/mu-opioid, membrane potential dye fluorescence; stimulated with maximal-effect DAMGO;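 active means drop in membrane potential signal beyond 5 SD of the control wells in both duplicate plates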;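 further: TRPC4 counter screen for TRPC6 hits run under conditions tuned for TRPC6 not TRPC4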
TRPC6 inh conf: mouse TRPC6 inhibitor confirmation | 3,300 tested, 43% active | inhibition, % at 10 µM | shares compounds with TRPC6 inhibitor | AID 488960 | HEK293-TRPC6, membrane potential dye, ACh-evoked depolarization;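 active means fluorescence ratio falls more than 5 SD below the full-stimulation control mean, in both duplicate runs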;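 further: integrated fluorescence ratio of peak minus minimum over baseline after agonist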
TRPC6 act confirm: confirmation of mouse TRPC6 activators; shares compounds with TRPC6 inhibitor; HEK293-TRPC6 membrane potential dye fluorescence, FDSS; activation, % at 10 µM; 2,800 tested, 11% active; AID 488961;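 active means ratio signal rise beyond 5 SD above unstimulated control wells' mean, seen in both duplicate runs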;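 further: plate controls were buffer EC0 wells for no effect and acetylcholine ECmax response for full effect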
Starred values were filed as active, the others as inactive; i = inactive; x = no result given; + = active, no number.

SMILES	TRPC6 inhibitor	TRPC4 block	TRPC6 activator	TRPC4 potent	TRPC4 agonist	HEK293 MPD ctr-2	HEK293 MPD ctr 2-2	TRPC4/MOR mod	TRPC4 ctr inh 2	TRPC6 inh conf	TRPC6 act confirm	others
O=C(O)CCCCCN1C(=O)C(O)=C(C(=O)/C=C/c2ccccc2)C1c1ccccc1[N+](=O)[O-] (stereo not given)	i	i	i	i	i	x	x	x	x	x	x
CSc1cccc(NC(=S)N(CCCN2CCCC(C)C2)Cc2cccs2)c1 (stereo not given)	-8.05*	i	i	i	i	x	x	x	x	56.0%*	i	TRPC4 spec 2=48.5%*;TRPC4 spec=2.2%*;HEK293 MPD ctr 2-1=i;HEK293 MPD ctr-1=3.1%*
CN1CCC(NCCC(c2ccc(F)cc2)c2ccc(Cl)cc2)CC1 (stereo not given)	-5.4*	i	i	i	i	104.0%*	i	17.5%*	56.5%*	i	x
c1ccc(-c2cc3c(N4CCN(c5ccccc5)CC4)ncnc3s2)cc1	i	i	i	i	i	x	x	x	x	x	x
CCOc1ccc(S(=O)(=O)N2CCN=C2c2ccccc2)cc1	i	i	i	i	i	x	x	x	x	x	x
c1ccc(-c2nc(-c3ccccn3)nc(-c3ccccn3)n2)nc1	-6.74*	i	i	i	i	x	x	x	x	i	i	TRPC4 spec 2=i;TRPC4 spec=-18.9%*;HEK293 MPD ctr 2-1=4.0%*;HEK293 MPD ctr-1=-266.0%*
Nc1ccc(N(CCO)CCO)cc1	i	i	i	i	i	x	x	x	x	x	x
CCN(CC#CCC(O)(c1ccccc1)c1ccccc1)C(C)C	i	i	i	i	i	x	x	x	x	x	x
CCN(CC)S(=O)(=O)c1ccc(NN=C2CCN(C)CC2)c([N+](=O)[O-])c1	-7.17*	i	i	i	i	-83.0%*	i	-19.5%*	39.0%*	i	i
CNC(=O)c1ccc(Nc2nnc(C)c3ccccc23)cc1	-5.52*	i	i	i	i	-99.0%*	i	i	i	i	i
O=C(NC1CCN(Cc2ccccc2)CC1)c1cn(-c2ccccc2)nc1-c1cccnc1	-5.6*	i	i	i	i	91.0%*	i	i	52.0%*	41.0%*	i
C=CCNC(=O)/C(C#N)=C/c1ccc2c(c1)OCCO2	i	i	i	i	i	x	x	x	x	x	x
CCN1CCN(c2nc(-c3cccnc3)nc3ccccc23)CC1	-8.22*	i	i	i	i	-355.5%*	i	-58.5%*	62.0%*	57.5%*	i
COC(=O)c1ccsc1NS(=O)(=O)c1ccccc1	i	i	i	i	i	x	x	x	x	x	x
COc1ccc(-c2csc(N(CCCN(C)C)C(=O)c3ccc(C)cc3)n2)cc1	-6.49*	i	i	i	i	i	i	i	81.5%*	56.0%*	i
Cc1ccc2nc(N(CCCN(C)C)C(=O)c3ccc(Br)s3)sc2c1	i	i	i	i	i	x	x	x	x	x	x
O=C(CN1CCCCCC1)Nc1ccccc1OC(F)F	i	i	i	i	i	x	x	x	x	x	x
CCN(CC)CCOc1cccc(C(C)C)c1	i	i	i	i	i	x	x	x	x	x	x
Cc1cc(NC(=O)CSCC(=O)OC(C)C(=O)N(C)Cc2ccccc2)no1 (stereo not given)	i	i	i	i	i	x	x	x	x	x	x
N#Cc1cnn(Cc2ccc(Cl)cc2)c1N	i	x	i	i	i	x	x	x	x	x	x
COCC1CCCCN1C(=O)c1cccc(OC2CCN(S(C)(=O)=O)CC2)c1 (stereo not given)	i	i	i	i	i	x	x	x	x	x	x
Cc1cccc(C)c1OCC(O)CN1CCC(CN2C(=O)c3cccc4cccc(c34)C2=O)CC1 (stereo not given)	-8.35*	i	i	i	i	x	x	x	x	64.4%*	i	TRPC4 spec 2=39.5%*;TRPC4 spec=-18.2%*;HEK293 MPD ctr 2-1=i;HEK293 MPD ctr-1=-200.0%*
COc1ccc(Cl)cc1Nc1nc(N)c2ccccc2n1	-10.8*	i	i	i	i	x	x	x	x	80.9%*	i	TRPC4 spec 2=46.5%*;TRPC4 spec=-20.0%*;HEK293 MPD ctr 2-1=i;HEK293 MPD ctr-1=-185.0%*
CC(C)CC1NC(=O)N(CC(=O)NC2CCCc3ccccc32)C1=O (stereo not given)	i	i	i	i	i	x	x	x	x	x	x
O=C(NC1CC1)c1ccc2c(c1)N(Cc1ccccc1)CCS2	i	i	i	i	i	x	x	x	x	x	x
O=C(CCCC1=NS(=O)(=O)c2ccccc2N1)N1CCN(c2ccccc2)CC1	-5.67*	i	i	i	i	i	i	i	i	47.0%*	x
CCNC(=S)N(CCc1c(C)[nH]c2ccc(Cl)cc12)Cc1cccnc1	-5.83*	i	i	i	i	i	i	i	i	i	i
CCOC(=O)c1cnc2c(CC)cccc2c1NCCCN1CCOCC1	i	i	i	i	i	x	x	x	x	x	x
N#CCCn1cc(C(=O)Nc2ccccn2)c(-c2ccccc2)n1	i	i	i	i	i	x	x	x	x	x	x
C(=N\Nc1nc(N2CCCCC2)nc(N2CCCCC2)n1)/c1c[nH]c2ccccc12	-7.86*	i	i	i	i	-55.5%*	i	-15.0%*	42.5%*	58.5%*	i
